Test results from ChEMBL document CHEMBL4190310, “Identification of 3,4-dihydro-2H-thiochromene 1,1-dioxide derivatives with a phenoxyethylamine group as highly potent and selective α1D adrenoceptor antagonists” (Eur J Med Chem, 2017).

Experiments:
[1] = target: T1, Alpha-1D adrenergic receptor (Homo sapiens, UniProt P25100); test: Displacement of 7-methoxy-[3H]-prazosin from human alpha1D-adrenoreceptor expressed in CHOK1 cell membranes after 60 mins by TopCount liquid scintillation counting method
T1 sequence (P25100 whole entry): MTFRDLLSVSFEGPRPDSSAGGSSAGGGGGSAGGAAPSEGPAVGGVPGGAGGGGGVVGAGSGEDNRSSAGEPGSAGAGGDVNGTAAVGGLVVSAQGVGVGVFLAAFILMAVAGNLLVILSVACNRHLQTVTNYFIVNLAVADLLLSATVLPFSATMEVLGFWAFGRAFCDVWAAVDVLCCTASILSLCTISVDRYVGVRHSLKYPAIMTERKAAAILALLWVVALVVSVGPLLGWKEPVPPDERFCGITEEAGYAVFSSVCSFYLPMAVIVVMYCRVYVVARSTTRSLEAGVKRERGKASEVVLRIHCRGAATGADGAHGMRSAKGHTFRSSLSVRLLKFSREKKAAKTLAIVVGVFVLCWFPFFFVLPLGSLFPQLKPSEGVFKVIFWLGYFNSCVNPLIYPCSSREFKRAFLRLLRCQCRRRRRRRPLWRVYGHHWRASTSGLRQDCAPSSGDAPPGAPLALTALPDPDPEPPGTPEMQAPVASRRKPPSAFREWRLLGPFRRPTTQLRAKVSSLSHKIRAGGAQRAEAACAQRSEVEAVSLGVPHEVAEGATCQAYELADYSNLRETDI
Outline: (§1)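 Membranes (10 µg protein per receptor subtype) incubated with 2.5 nmol/L 7-methoxy-[3H]-prazosin and test compound at 12 concentrations. Buffer: 50 mmol/L Tris-HCl pH 7.5, 10 mmol/L MgCl2, 5 mmol/L EDTA, 0.5% BSA. Incubated 60 min at room temperature, then filtered on GF/C and washed with Tris-HCl. Nonspecific binding set with 10 µmol/L phentolamine. IC50 from logistic regression; Ki = IC50/(1 + [ligand]/Kd).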

CYP3A4 = CYP3A4 (Homo sapiens, UniProt P08684); test: Inhibition of human microsomal CYP3A4 at 10 uM after 10 mins by LC-MS/MS analysis relative to control; assay type: ADME; details: microsomes
Sequence of CYP3A4 (P08684 whole entry): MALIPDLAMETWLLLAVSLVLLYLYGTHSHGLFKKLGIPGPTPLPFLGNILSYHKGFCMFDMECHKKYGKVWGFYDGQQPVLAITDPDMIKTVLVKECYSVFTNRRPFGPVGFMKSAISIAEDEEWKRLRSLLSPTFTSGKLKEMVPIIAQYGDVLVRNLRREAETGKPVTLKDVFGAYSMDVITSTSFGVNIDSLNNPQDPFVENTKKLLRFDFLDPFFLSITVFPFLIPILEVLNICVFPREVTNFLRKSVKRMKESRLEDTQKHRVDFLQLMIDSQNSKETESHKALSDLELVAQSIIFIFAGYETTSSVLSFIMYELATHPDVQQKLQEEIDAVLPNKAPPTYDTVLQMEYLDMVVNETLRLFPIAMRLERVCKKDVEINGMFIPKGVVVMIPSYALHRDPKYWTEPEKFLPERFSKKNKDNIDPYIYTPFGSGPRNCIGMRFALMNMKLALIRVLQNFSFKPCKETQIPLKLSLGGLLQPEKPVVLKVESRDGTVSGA
Outline: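 Reversible inhibition test. Midazolam substrate incubated with 0.1 mg/mL human liver microsomes and 10 µM test compound for 10 min at 37 °C. Stopped with acetonitrile/water.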

[2] = target: T2, Alpha-1A adrenergic receptor (Homo sapiens, UniProt P35348); test: Displacement of 7-methoxy-[3H]-prazosin from human alpha1A-adrenoreceptor expressed in CHOK1 cell membranes after 60 mins by TopCount liquid scintillation counting method; outline: as §1
T2 sequence (P35348 whole entry): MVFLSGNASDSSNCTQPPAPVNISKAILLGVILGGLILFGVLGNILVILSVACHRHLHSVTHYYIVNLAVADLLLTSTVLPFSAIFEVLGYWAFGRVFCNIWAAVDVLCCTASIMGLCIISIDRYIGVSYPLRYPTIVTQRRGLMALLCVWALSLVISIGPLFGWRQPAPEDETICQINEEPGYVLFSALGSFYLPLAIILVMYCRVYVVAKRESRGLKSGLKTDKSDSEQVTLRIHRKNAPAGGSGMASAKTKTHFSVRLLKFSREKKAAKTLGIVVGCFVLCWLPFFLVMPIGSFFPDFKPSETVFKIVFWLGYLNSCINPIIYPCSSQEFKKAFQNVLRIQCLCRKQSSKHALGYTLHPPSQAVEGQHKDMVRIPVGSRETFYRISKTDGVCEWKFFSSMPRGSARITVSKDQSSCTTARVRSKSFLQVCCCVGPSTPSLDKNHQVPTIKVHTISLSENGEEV

[3] = target: T3, Alpha-1B adrenergic receptor (Homo sapiens, UniProt P35368); test: Displacement of 7-methoxy-[3H]-prazosin from human alpha1B-adrenoreceptor expressed in CHOK1 cell membranes after 60 mins by TopCount liquid scintillation counting method; outline: as §1
T3 sequence (P35368 whole entry): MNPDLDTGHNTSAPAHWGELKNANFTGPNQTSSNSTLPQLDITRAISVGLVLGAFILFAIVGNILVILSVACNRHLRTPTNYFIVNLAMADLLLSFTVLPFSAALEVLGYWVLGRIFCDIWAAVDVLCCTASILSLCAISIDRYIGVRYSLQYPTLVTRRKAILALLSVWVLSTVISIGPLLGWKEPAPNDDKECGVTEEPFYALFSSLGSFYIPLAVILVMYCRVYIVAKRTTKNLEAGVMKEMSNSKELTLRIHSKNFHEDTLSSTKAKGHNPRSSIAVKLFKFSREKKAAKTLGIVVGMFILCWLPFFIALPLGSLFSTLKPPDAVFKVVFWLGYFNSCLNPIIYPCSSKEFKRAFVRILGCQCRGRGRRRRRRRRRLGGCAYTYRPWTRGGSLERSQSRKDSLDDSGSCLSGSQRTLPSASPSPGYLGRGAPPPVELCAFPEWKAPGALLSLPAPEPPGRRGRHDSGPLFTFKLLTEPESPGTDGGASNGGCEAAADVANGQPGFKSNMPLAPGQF

[4] = target: T4, Alpha-1D adrenergic receptor (Rattus norvegicus) (UniProt P23944); test: Antagonist activity at alpha1D-adrenoreceptor in Wistar rat bladder strips assessed as relaxation of PHE-induced contractile response after 30 mins; assay type: functional
T4 sequence (whole entry): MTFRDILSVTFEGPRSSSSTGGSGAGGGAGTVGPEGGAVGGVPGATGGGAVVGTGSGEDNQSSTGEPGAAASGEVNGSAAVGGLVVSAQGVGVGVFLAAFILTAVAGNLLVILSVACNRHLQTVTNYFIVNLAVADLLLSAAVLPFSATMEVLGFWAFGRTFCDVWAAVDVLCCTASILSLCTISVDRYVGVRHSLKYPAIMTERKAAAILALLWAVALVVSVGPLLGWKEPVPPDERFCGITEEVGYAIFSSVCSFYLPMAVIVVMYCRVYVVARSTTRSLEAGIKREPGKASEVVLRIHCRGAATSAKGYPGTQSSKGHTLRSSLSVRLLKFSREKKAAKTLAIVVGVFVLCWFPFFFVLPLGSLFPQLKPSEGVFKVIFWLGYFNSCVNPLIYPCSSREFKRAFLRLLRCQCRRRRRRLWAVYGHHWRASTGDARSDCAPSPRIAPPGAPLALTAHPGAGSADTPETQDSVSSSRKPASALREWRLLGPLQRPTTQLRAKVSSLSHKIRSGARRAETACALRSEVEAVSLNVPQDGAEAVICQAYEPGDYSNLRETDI

Homo sapiens [5] = species on record: Homo sapiens; test: Selectivity ratio of Ki for human alpha1A-adrenoreceptor to Ki for human alpha1D-adrenoreceptor
Homo sapiens [6] = species on record: Homo sapiens; test: Selectivity ratio of Ki for human alpha1B-adrenoreceptor to Ki for human alpha1D-adrenoreceptor

Ki [1] | inhibition at 10 min, 10 µM (CYP3A4) | Ki [2] | Ki [3] | IC30 [4] | Ratio Ki (Homo sapiens [5]) | Ratio Ki (Homo sapiens [6]) | SMILES
17 nM | 26.5% | – | – | – | – | – | O=S1(=O)CCC(NCCOc2cc(F)ccc2F)c2ccccc21 (stereo unspecified)
> 94 nM | – | > 270 nM | > 120 nM | – | – | – | O=S1(=O)CC(NCCOc2cc(F)ccc2Cl)c2ccccc21 (stereo unspecified)
38 nM | 34.3% | – | – | – | – | – | COc1ccc2c(c1)S(=O)(=O)CCC2NCCOc1cc(F)ccc1F (stereo unspecified)
65 nM | – | > 270 nM | > 120 nM | – | – | – | Fc1ccc(Cl)c(OCCNCc2cccc(Cl)c2)c1
3.9 nM | 52.3% | > 270 nM | > 120 nM | 54 nM | – | – | O=S1(=O)CCC(NCCOc2cc(F)ccc2Cl)c2ccccc21 (stereo unspecified)
0.3 nM | 20.7% | 130 nM | 150 nM | 5.5 nM | 430 | 500 | CNc1ccc2c(c1)[C@@H](NCCOc1cc(F)ccc1F)CCS2(=O)=O
9.1 nM | – | 50 nM | 44 nM | – | – | – | CS(=O)(=O)c1ccccc1CCCNCCOc1cc(F)ccc1Cl
0.85 nM | 26.1% | 350 nM | 430 nM | 80 nM | 410 | 510 | CNc1ccc2c(c1)C(NCCOc1cc(F)ccc1F)CCS2(=O)=O (stereo unspecified)
4.3 nM | – | > 270 nM | > 120 nM | 140 nM | – | – | CS(=O)(=O)c1ccccc1CNCCOc1cc(F)ccc1Cl
62 nM | 26.7% | 1200 nM | > 1200 nM | – | 19 | > 20 | CNc1ccc2c(c1)[C@H](NCCOc1cc(F)ccc1F)CCS2(=O)=O
> 94 nM | – | > 270 nM | > 120 nM | – | – | – | CC(NCCOc1cc(F)ccc1Cl)c1ccccc1S(C)(=O)=O (stereo unspecified)
9.5 nM | 28.6% | – | – | – | – | – | COc1cccc2c1C(NCCOc1cc(F)ccc1F)CCS2(=O)=O (stereo unspecified)
86 nM | 12.5% | – | – | – | – | – | NC(=O)c1ccc2c(c1)C(NCCOc1cc(F)ccc1F)CCS2(=O)=O (stereo unspecified)
170 nM | 17.1% | – | – | – | – | – | COc1cccc2c1S(=O)(=O)CCC2NCCOc1cc(F)ccc1F (stereo unspecified)
17 nM | – | 1800 nM | 1100 nM | 250 nM | 110 | 65 | CS(=O)(=O)c1ccc(Cl)cc1CNCCOc1cc(F)ccc1Cl
310 nM | 5.2% | – | – | – | – | – | CS(=O)(=O)c1ccc2c(c1)C(NCCOc1cc(F)ccc1F)CCS2(=O)=O (stereo unspecified)
8.6 nM | – | 150 nM | 30 nM | – | – | – | CS(=O)(=O)c1ccccc1CCNCCOc1cc(F)ccc1Cl
1.5 nM | 22.7% | – | – | – | – | – | COc1ccc2c(c1)C(NCCOc1cc(F)ccc1F)CCS2(=O)=O (stereo unspecified)
12 nM | 23.1% | – | – | – | – | – | O=S1(=O)CCC(NCCOc2cc(F)ccc2F)c2cc(F)ccc21 (stereo unspecified)
